Experiments:
HeLa = test: Cytotoxicity against human HeLa cells after 72 hrs by CCK8 assay; format: functional, cell-based
A549 = test: Cytotoxicity against human A549 cells after 72 hrs by CCK8 assay; format: functional, cell-based; settings: A549, 72 h
HepG2 = test: Cytotoxicity against human HepG2 cells after 72 hrs by CCK8 assay; settings: HepG2, 72 h
U-937 = test: Cytotoxicity against human U937 cells after 72 hrs by CCK8 assay; settings: U-937, 72 h
[1] = biological target: Cyclin-dependent kinase 2 (Homo sapiens, UniProt P24941); test: Binding affinity to CDK2 (unknown origin) by surface plasmon resonance analysis
How it was run: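 CDK-2 amine-coupled to CM5 chip flow cell 2 (50 μg/mL in 10 mM acetate pH 4.5, ~5500 RU). BSA reference cell (pH 3.8, ~6000 RU) subtracted. Running buffer PBS pH 7.4, 25 °C, 30 μL/min. Analytes at several concentrations injected 120 s, 120 s dissociation, with solvent correction. Glycine-HCl pH 2.1 regeneration for 30 s. Kd from steady-state affinity model fit.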

| Structure (SMILES) | IC50 (A549) | also measured |
| --- | --- | --- |
| C=C1CCC[C@H]2[C@](C)(CC3=C(O)C(=O)C=C(NCCc4ccccc4)C3=O)[C@@H](C)CC[C@]12C | > 10 µM | IC50 (HeLa): 5.4 µM; IC50 (HepG2): 3.5 µM; IC50 (U-937): 0.6 µM |
| C=C1CCC[C@H]2[C@]3(C)CC4=C(O[C@]3(C)CC[C@]12C)C(=O)C=C(NC)C4=O | > 10 µM | Kd [1]: 4.8 µM |
| C=C1CCC[C@@]23OC4=C(C[C@]2(C)[C@@H](C)CC[C@@]13C)C(=O)C(OCC)=CC4=O | > 10 µM | – |
| C=C1CCC[C@@H]2[C@@]1(C)CC[C@@]1(C)OC3=C(C[C@@]21C)C(=O)C(NC)=CC3=O | > 10 µM | – |
| C=C1CCC[C@H]2[C@]3(C)CC4=C(O[C@]3(C)CC[C@]12C)C(=O)C=C(OCC)C4=O | > 10 µM | – |
| C=C1CCC[C@@]23OC4=C(C[C@]2(C)[C@@H](C)CC[C@@]13C)C(=O)C(NC)=CC4=O | > 10 µM | – |
| CCOC1=CC(=O)C2=C(C[C@@H]3[C@@]4(C)CCCC(C)(C)[C@@H]4CC[C@@]3(C)O2)C1=O | > 10 µM | – |
| COc1cccc2c1C(=O)c1c(O)c3c(c(O)c1C2=O)C[C@@](O)(C(=O)CO)C[C@@H]3O[C@H]1C[C@H](N)[C@H](O)[C@H](C)O1 [DOXORUBICIN] | 0.1 µM | – |

Reference: ChEMBL document CHEMBL4118028, “Sesquiterpene Quinones/Hydroquinones from the Marine Sponge Spongia pertusa Esper” (J Nat Prod, 2017)
